Experimental data published in paper PMC5713684 (International Journal of Nanomedicine, 2017).
No end group written: not given here. *: point of attachment. Octanoyl = CCCCCCCC(=O)*

Legend:
[1] = Ghrl-stability evaluation; assay type: physicochemical; conditions: Ghrl 1 mg/mL, physiological pH, 4–60°C, up to 48 hours, HPLC/UV
In short: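 Ghrelin at 1 mg/mL was held at 4, 25, 37 and 60°C in water, PBS pH 7.4, HBSS pH 7.4 and pharmacopoeial buffers from pH 2 to 10.4 (PBS, acetate, phosphate, boric acid, borate). Samples were drawn at 0.5–6, 24 and 48 h. Remaining peptide was quantified by reversed-phase HPLC/UV on an ODS column at 37°C, using water/acetonitrile mobile phases with 0.1% TFA.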

[2] = Isothermal titration calorimetry of Ghrl with AL-free; assay type: binding; conditions: ITC, AL-free 10 mg/mL injected into Ghrl 1 mg/mL, PBS pH 7.4, 26°C, mean of n=2
In short: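 Empty anionic liposomes (10 mg/mL in PBS pH 7.4) were injected stepwise into ghrelin (1 mg/mL in PBS) in the measuring cell. Each injection lasted 14.5 s, with 600 s spacing until steady state. Solutions were degassed beforehand, water served as reference and stirring was 300 rpm. A PBS-only blank was titrated. Heats were fitted to a cumulative model for K, ΔG, ΔH and TΔS. The titration was done twice and averaged.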

[3] = human plasma; cited from earlier work
[4] = cited from earlier work

Q: What does the source list for “ghrelin (GSS(Octanoyl)FLSPEHQRVQQRKESKKPPAKLQPR; UniProt Q9UBU3 24-51, looked up) [Ghrl]”?
A: Stability of Ghrl on prolonged heating [1]: without any degradation; Binding coefficient K [2]: 0.875 mM⁻¹; plasmatic half-life t½ [3]: 9 to 13 min; isoelectric point [4]: 11.5
